Laboratory results reported in PMC8009840 (Bioorganic chemistry, 2021).

Assays:
[1] = molecular target: KOR; conditions: cited from earlier work
[2] = molecular target: MOR; conditions: read-out: MOR Ki; cited from earlier work
[3] = molecular target: KOR (Mus musculus, UniProt P33534); assay: Competitive radioligand binding assay, KOR; design: species or system mice; conditions: for Selectivity δ/κ: Ki ratio DOR/KOR; for Selectivity μ/κ: Ki ratio MOR/KOR
Outline: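 Competition binding on membranes (30 μg protein) from CHO cells expressing mouse KOR or MOR, or human DOR. [3H]diprenorphine labels KOR and DOR, and [3H]naloxone labels MOR. Varied test compound in TME buffer (50 mM Tris, 3 mM MgCl2, 0.2 mM EGTA, pH 7.4), 1.5 h, 30 °C, then filtration. Nonspecific binding: 5 μM U50,488 (KOR), DAMGO (MOR), SNC80 (DOR). IC50 by nonlinear regression, converted to Ki by Cheng-Prusoff; selectivity as Ki ratios.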

[4] = molecular target: human KOR (Homo sapiens, UniProt P41145); assay: [35S]-GTPγS functional assay, KOR-expressed CHO cell membranes; type: biochemical; conditions: for EC50: read-out: KOR [35S]-GTPγS binding EC50, mean ± SEM, at least three experiments; for KOR [35S]-GTPγS binding % Emax of U50,488H: relative to full agonist U50,488H (5 μM)
Outline: (§1)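 CHO membranes (10 μg protein) incubated 1 h at 30 °C with varied test compound, GDP (15 μM) and 80 pM [35S]GTPγS; nonspecific binding with 10 μM unlabelled GTPγS. Full agonist at 5 μM for the maximal response: U50,488H (KOR), DAMGO (MOR), DPDPE (DOR). Emax is net-stimulated binding as % of that full-agonist stimulation. Mean ± SEM of at least three experiments.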

[5] = molecular target: rat MOR (Rattus norvegicus, UniProt P33535); assay: [35S]-GTPγS functional assay, MOR-expressed CHO cell membranes; type: biochemical; conditions: for EC50: read-out: MOR [35S]-GTPγS binding EC50, mean ± SEM, at least three experiments; for MOR [35S]-GTPγS binding % Emax of DAMGO: relative to full agonist DAMGO (5 μM)
Outline: as §1

[6] = molecular target: mouse DOR (Mus musculus, UniProt P32300); assay: [35S]-GTPγS functional assay, DOR-expressed CHO cell membranes; type: biochemical; conditions: for EC50: read-out: DOR [35S]-GTPγS binding EC50, mean ± SEM, at least three experiments; for DOR [35S]-GTPγS binding % Emax of DPDPE: relative to full agonist DPDPE (5 μM)
Outline: as §1

Row | SMILES | μ/κ Ki ratio [1] | Ki ([1]; read-out: KOR Ki) | Ki [2] | Selectivity δ/κ [3] | Selectivity μ/κ [3] | EC50 [4] | KOR [35S]-GTPγS binding % Emax of U50,488H [4] | EC50 [5] | MOR [35S]-GTPγS binding % Emax of DAMGO [5] | EC50 [6] | DOR [35S]-GTPγS binding % Emax of DPDPE [6]
1 | CN(C(=O)/C=C/c1ccoc1)[C@@H]1CC[C@@]2(O)[C@H]3Cc4cccc5c4[C@@]2(CCN3CC2CC2)[C@H]1O5 [CT-18] | 355 | 0.0015 µM | 0.533 µM | – | – | – | – | – | – | – | –
2 | O=C(N[C@@H]1CC[C@@]2(O)[C@H]3Cc4cccc5c4[C@@]2(CCN3CC2CC2)[C@H]1O5)c1ccnc(Br)c1 [Compound 6b, 17-Cyclopropylmethyl-4,5α-epoxy-14β-hydroxy-6β-{[4′-(2′-bromopyridyl)]carboxamido}morphinan] | – | – | – | 280 | 3.3 | 0.0819 ± 0.00909 µM | 99.27 ± 2.79% | 0.291 ± 0.042 µM | 33.62 ± 3.92% | 2.68 ± 0.689 µM | 145.10 ± 12.31%
3 | Cl.O=C(N[C@@H]1CC[C@@]2(O)[C@H]3Cc4cccc5c4[C@@]2(CCN3CC2CC2)[C@H]1O5)c1ccnc(Cl)c1 [Compound 6a, 17-Cyclopropylmethyl-4,5α-epoxy-14β-hydroxy-6β-{[4′-(2′-chloropyridyl)]carboxamido}morphinan hydrochloride] | – | – | – | 203 | 1.8 | – | – | – | – | – | –
4 | COc1cc(C(=O)N[C@@H]2CC[C@@]3(O)[C@H]4Cc5cccc6c5[C@@]3(CCN4CC3CC3)[C@H]2O6)ccn1 [Compound 6e, 17-Cyclopropylmethyl-4,5α-epoxy-14β-hydroxy-6β-{[4′-(2′-methoxypyridyl)]carboxamido}morphinan] | – | – | – | 67.9 | 0.53 | – | – | – | – | – | –
5 | N#Cc1cc(C(=O)N[C@@H]2CC[C@@]3(O)[C@H]4Cc5cccc6c5[C@@]3(CCN4CC3CC3)[C@H]2O6)ccn1 [Compound 6c, 17-Cyclopropylmethyl-4,5α-epoxy-14β-hydroxy-6β-{[4′-(2′-cyanopyridyl)]carboxamido}morphinan] | – | – | – | 551 | 9.5 | 0.092 ± 0.00847 µM | 100.20 ± 2.37% | 0.338 ± 0.0311 µM | 26.48 ± 3.73% | 1.85 ± 0.152 µM | 113.90 ± 3.10%
6 | Cc1cc(C(=O)N[C@@H]2CC[C@@]3(O)[C@H]4Cc5cccc6c5[C@@]3(CCN4CC3CC3)[C@H]2O6)ccn1 [Compound 6d, 17-Cyclopropylmethyl-4,5α-epoxy-14β-hydroxy-6β-{[4′-(2′-methylpyridyl)]carboxamido}morphinan] | – | – | – | 38.0 | 0.41 | – | – | – | – | – | –
